Experimental findings from publication PMC13022283 (Scientific Reports, 2026) are described below.

One may read the IC50 as the concentration needed to halve the response being measured. Usually viability stands for a per cent measure of how many cells are alive, often set against a control. Broadly, the inhibition is the change of the read-out against control, counted positive when it falls.

Molecules are shown by their SMILES.

One data set addresses T1, h-e5’NT (Homo sapiens, UniProt P21589).
T1 sequence (P21589 27-574): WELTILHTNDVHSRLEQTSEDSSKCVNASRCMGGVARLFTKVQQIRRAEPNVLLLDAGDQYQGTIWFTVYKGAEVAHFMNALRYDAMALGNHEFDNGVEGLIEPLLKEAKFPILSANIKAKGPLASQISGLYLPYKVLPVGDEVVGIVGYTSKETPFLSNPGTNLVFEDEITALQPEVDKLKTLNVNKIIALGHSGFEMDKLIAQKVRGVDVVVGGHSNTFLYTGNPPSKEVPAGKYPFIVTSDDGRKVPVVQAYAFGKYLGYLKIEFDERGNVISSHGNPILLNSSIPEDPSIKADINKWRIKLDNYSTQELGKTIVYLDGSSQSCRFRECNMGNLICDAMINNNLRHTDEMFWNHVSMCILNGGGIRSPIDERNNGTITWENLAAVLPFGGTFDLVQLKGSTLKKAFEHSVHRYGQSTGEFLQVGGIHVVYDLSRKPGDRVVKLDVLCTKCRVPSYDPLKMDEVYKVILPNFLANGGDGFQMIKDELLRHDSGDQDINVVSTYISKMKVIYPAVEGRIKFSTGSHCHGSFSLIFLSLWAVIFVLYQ
The experiment in a line: h-e5’NT activity assay. Type of data set: biochemical. Conditions: for inhibition at 100 µM: read-out: % Inhibition h-e5’NT. The method in brief:
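Human ecto-5′-nucleotidase from transfected COS-7 cells was pre-incubated 10 min at 37 °C with compound (0.1 mM final) in 50 mM Tris–HCl with MgCl₂ and CaCl₂, pH 7.4. The reaction was started with AMP (2 mM solution as added) and run 20 min at 37 °C. Released phosphate was detected with malachite green at 630 nm, in triplicate.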

A further data set can be described thus: MTT assay. Type of data set: cell-based, human. To be noted: human, MCF-7 breast cancer cells, MCF-7, 100 μM; for cytotoxicity at 24 h, 100 µM: % Cytotoxicity ± SD; for viability at 24 h, 100 µM: % Viability. On the technique in general: Tetrazolium assays rely on reduction of a dye to a coloured formazan, in cell work by metabolically active cells.
Data set [1] concerns h-NTPDase1, -2, -3, and -8 isoenzymes, h-NPP1, and h-e5′NT. Nature of the data set: Enzymatic assays, all ectonucleotidases. Type of data set: biochemical, human. Conditions: at 100 µM.
For a further data set, the target named is T2, h-NTPDase1 (Homo sapiens, UniProt P49961).
T2 sequence (P49961 1-510): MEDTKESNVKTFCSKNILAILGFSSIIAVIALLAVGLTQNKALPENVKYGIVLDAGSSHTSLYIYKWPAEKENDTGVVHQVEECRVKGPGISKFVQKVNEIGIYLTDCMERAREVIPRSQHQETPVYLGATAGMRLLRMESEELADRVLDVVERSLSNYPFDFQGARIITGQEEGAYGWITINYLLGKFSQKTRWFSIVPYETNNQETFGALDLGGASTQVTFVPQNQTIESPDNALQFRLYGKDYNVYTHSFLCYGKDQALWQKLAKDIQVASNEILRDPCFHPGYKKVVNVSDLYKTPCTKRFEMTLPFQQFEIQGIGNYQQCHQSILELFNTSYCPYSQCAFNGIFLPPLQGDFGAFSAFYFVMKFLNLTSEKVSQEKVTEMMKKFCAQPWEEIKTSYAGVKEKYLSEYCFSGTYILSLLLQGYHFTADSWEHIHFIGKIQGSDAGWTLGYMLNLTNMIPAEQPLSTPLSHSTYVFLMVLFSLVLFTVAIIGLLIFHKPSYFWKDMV
The experiment in a line: h-NTPDase activity assay. Type of data set: biochemical. To be noted: for inhibition at 100 µM: read-out: % Inhibition h-NTPDase1.

In a further data set the target is T3, h-NTPDase8 (Homo sapiens, UniProt Q5MY95).
T3 sequence (Q5MY95 1-495): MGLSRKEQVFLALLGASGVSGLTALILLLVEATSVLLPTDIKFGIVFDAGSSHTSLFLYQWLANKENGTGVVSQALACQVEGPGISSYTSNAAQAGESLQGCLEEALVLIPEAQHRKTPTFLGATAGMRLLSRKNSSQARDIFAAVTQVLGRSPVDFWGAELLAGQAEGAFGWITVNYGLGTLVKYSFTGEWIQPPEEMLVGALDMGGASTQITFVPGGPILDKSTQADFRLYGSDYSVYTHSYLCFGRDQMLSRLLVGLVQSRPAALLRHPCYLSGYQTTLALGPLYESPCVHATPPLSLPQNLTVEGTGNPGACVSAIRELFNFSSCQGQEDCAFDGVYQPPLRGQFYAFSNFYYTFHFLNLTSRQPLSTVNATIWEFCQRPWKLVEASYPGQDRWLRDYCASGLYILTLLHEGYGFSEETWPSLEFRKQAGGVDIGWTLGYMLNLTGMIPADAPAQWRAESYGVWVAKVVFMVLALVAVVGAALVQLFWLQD
Nature of the data set: h-NTPDase activity assay. Type of data set: biochemical.

Another data set relates to h-NTPDases. Nature of the data set: h-NTPDase activity assay, all four isoenzymes. Type of data set: biochemical, human. In short, it runs like this: (§1)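 Human NTPDase1, -2, -3 or -8 came from COS-7 cells transfected with plasmids via Lipofectamine, harvested at 44–48 h, sonicated and cleared of nuclei, with protein measured by Bradford. Enzyme per well was 12, 37, 43 or 63 ng respectively. Compound (0.1 mM final) was pre-incubated 10 min at 37 °C in 50 mM Tris–HCl, 5 mM CaCl2, pH 7.4. The reaction was started with ATP (100 µM), run 15 min, and stopped with malachite green; Pi was read at 630 nm.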

The target in the next data set is T4, h-NTPDase2 (Homo sapiens, UniProt Q9Y5L3).
T4 sequence (Q9Y5L3 1-495): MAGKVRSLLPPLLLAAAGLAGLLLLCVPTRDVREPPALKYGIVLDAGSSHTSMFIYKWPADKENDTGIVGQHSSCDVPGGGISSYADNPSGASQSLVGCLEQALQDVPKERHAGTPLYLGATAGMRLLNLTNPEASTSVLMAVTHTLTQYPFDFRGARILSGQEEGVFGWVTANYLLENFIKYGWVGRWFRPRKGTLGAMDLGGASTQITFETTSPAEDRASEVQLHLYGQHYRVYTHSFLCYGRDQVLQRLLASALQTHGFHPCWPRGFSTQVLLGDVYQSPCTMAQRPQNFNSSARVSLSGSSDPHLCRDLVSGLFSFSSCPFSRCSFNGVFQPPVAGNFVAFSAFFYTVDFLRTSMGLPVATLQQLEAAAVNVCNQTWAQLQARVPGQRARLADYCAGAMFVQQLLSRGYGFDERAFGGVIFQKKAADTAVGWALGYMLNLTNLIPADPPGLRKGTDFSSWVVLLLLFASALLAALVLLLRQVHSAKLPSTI
The experiment in a line: h-NTPDase activity assay. Type of data set: biochemical. Conditions: for inhibition at 100 µM: read-out: % Inhibition h-NTPDase2.

A further data set has as its target T5, h-NTPDase3 (Homo sapiens, UniProt O75355).
T5 sequence (O75355 1-529): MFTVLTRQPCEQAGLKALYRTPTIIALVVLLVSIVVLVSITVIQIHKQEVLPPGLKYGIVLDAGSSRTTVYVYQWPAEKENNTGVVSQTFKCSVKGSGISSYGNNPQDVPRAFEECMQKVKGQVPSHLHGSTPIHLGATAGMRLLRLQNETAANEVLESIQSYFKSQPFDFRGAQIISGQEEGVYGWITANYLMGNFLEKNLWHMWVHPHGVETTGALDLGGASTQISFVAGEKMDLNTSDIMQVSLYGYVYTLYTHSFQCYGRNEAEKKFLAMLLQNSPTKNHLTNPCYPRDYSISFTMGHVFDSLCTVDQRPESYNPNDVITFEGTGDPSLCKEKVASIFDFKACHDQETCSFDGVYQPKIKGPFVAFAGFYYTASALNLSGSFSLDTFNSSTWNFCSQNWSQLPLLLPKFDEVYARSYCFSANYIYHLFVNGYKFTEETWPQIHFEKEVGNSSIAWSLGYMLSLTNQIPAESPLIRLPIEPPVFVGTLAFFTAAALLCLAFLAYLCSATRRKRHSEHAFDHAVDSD
The experiment in a line: h-NTPDase activity assay. Type of data set: biochemical. Conditions: for inhibition at 100 µM: read-out: % Inhibition h-NTPDase3. In short, it runs like this: as §1

In a further data set the target is T6, h-NPP1 (Homo sapiens, UniProt P22413).
T6 sequence (P22413 1-925): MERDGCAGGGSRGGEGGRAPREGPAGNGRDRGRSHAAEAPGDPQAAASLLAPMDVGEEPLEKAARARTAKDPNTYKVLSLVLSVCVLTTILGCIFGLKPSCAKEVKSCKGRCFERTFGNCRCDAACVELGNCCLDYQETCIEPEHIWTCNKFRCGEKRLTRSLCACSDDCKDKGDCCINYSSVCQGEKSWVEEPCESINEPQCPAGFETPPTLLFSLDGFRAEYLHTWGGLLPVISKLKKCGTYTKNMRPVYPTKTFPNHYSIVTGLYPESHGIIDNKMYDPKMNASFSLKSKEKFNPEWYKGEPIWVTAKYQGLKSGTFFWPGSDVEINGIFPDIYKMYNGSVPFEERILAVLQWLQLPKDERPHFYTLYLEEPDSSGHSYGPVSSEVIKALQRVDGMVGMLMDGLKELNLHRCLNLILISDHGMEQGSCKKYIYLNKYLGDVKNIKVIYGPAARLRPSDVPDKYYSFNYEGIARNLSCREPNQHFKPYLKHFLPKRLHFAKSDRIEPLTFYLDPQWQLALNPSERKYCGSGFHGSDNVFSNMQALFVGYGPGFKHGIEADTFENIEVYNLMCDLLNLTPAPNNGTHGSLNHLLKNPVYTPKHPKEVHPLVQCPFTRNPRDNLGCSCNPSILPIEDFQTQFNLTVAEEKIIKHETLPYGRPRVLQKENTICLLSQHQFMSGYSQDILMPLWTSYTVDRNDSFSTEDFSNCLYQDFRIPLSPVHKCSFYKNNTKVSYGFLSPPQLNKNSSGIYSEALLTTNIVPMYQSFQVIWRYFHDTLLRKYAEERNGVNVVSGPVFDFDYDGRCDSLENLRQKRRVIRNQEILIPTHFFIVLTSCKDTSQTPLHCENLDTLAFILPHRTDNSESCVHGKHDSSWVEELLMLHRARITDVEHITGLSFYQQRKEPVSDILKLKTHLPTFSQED
Nature of the data set: h-NPP1 activity assay. Conditions: for inhibition at 100 µM: read-out: % Inhibition h-NPP1. Type of data set: biochemical.

Data set [2] has as its system MCF-7 breast cancer cells. Nature of the data set: MTT assay. Type of data set: cell-based, human. To be noted: MCF-7, 100 μM, 24 h, 100 µM.

In the case of `Cc1ccc(C(=O)Nc2ccc(S(=O)(=O)O)c3cc(S(=O)(=O)O)cc(S(=O)(=O)O)c23)cc1NC(=O)c1cccc(NC(=O)Nc2cccc(C(=O)Nc3cc(C(=O)Nc4ccc(S(=O)(=O)O)c5cc(S(=O)(=O)O)cc(S(=O)(=O)O)c45)ccc3C)c2)c1` [Suramin, reference compound], on h-e5’NT, the IC50 is 42.1 ± 7.8 µM.
Compound `COc1ccc(CNC(=O)c2ccc3ncccc3c2)c(OC)c1` [Compound 4i, N-(2,4-dimethoxybenzyl)quinoline-6-carboxamide] displayed a cytotoxicity at 24 h, 100 µM in the data set “MTT assay” of 41.5 ± 0.31%. This compound gave a viability at 24 h, 100 µM in the data set “MTT assay” of 58.5%. On h-e5’NT, this compound gave an IC50 of 0.99 ± 0.13 µM. Also, the inhibition at 100 µM at h-e5’NT came out at 54.9%; on h-NTPDase1 it was 19.5%; at h-NTPDase8 (read-out: % Inhibition h-NTPDase8, at 100 µM), 29.8%; on h-NTPDase2, 39.6%; on h-NTPDase3, 25.1%. Besides, the “% inhibition for all enzymes except h-e5′NT” value in data set [1] is “less than 50%”. In the data set on h-NTPDases, the “activity against all four h-NTPDase isoenzymes” value (from here on “activity”) is recorded as “poor activity”.
Regarding `O=C(NCc1ccc(Cl)cc1Cl)c1ccc2ncccc2c1` [Compound 4j, N-(2,4-dichlorobenzyl)quinoline-6-carboxamide], the values for the IC50 at h-NPP1 and against h-e5’NT were 13.5 ± 1.24 µM and 0.44 ± 0.07 µM, respectively. In addition, the inhibition at 100 µM on h-NPP1 is 85.5%; at h-e5’NT, 72.4%; on h-NTPDase1, 33.1%; at h-NTPDase2 it was 26.2%; at h-NTPDase3 it was 35.6%. The “% Viability” value in [2] is reported as 45.0%. In the data set “MTT assay”, this compound showed a cytotoxicity at 24 h, 100 µM of 55 ± 1.36%. This compound also came in with a viability at 24 h, 100 µM in “MTT assay” of 43 to 45%. Moreover, the “activity” value in the data set with h-NTPDases is recorded as “poor activity”.
In the case of `O=C(NCc1ccc(Cl)cc1)c1ccc2ncccc2c1` [Compound 4a, N-(4-chlorobenzyl)quinoline-6-carboxamide], the IC50 stood at 0.23 ± 0.02 µM on h-NPP1 and 0.092 ± 0.02 µM at h-e5’NT. The inhibition at 100 µM at h-NPP1 stood at 67%; on h-e5’NT, 67.9%; at h-NTPDase1, 37%; on h-NTPDase3, 30.6%. Further, in [2], the “% Cytotoxicity ± SD” value was found to be 37.3 ± 1.80%. In addition, in the data set “MTT assay”, the cytotoxicity at 24 h, 100 µM worked out at 37%. The compound further showed a viability at 24 h, 100 µM in “MTT assay” of 62.7%. Besides, the “activity” value with h-NTPDases is given as “poor activity”.
In the case of `Nc1c(S(=O)(=O)O)cc(Nc2ccc(Nc3nc(Cl)nc(Nc4cccc(S(=O)(=O)O)c4)n3)c(S(=O)(=O)O)c2)c2c1C(=O)c1ccccc1C2=O` [Reactive blue 2, reference compound], the IC50 was found to be 16.1 ± 1.02 µM against h-NTPDase1, 101 ± 2.34 µM at h-NTPDase8, 24.1 ± 3.01 µM on h-NTPDase2 and 4.31 ± 0.41 µM at h-NTPDase3.
